In ChEMBL document CHEMBL1777686, “Discovery of DA-1229: a potent, long acting dipeptidyl peptidase-4 inhibitor for the treatment of type 2 diabetes” (Bioorg Med Chem Lett, 2011):

Assays:
[1] = Half life in human liver microsomes; type: ADME, Microsome
Mus musculus [2] = test: Antidiabetic activity in po dosed C57BL/6J mouse assessed as reduction in glucose AUC administered 30 mins before glucose challenge measured up to 120 mins by oral glucose tolerance test; type: functional, organism-based
Summary of the method: (§1)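 Oral dosing in C57BL/6J mice at 0.1, 0.3 or 1.0 mg/kg in 0.5% methylcellulose vehicle, followed by a 2 g/kg glucose challenge 30 min post-dose. […] Percent inhibition was calculated from AUC normalized to non-glucose controls. Means ± SEM.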

[3] = molecular target: Voltage-gated inwardly rectifying potassium channel KCNH2 (Homo sapiens, UniProt Q12809); test: Inhibition of human ERG by patch clamp method
Chain of Voltage-gated inwardly rectifying potassium channel KCNH2 (Q12809 whole entry): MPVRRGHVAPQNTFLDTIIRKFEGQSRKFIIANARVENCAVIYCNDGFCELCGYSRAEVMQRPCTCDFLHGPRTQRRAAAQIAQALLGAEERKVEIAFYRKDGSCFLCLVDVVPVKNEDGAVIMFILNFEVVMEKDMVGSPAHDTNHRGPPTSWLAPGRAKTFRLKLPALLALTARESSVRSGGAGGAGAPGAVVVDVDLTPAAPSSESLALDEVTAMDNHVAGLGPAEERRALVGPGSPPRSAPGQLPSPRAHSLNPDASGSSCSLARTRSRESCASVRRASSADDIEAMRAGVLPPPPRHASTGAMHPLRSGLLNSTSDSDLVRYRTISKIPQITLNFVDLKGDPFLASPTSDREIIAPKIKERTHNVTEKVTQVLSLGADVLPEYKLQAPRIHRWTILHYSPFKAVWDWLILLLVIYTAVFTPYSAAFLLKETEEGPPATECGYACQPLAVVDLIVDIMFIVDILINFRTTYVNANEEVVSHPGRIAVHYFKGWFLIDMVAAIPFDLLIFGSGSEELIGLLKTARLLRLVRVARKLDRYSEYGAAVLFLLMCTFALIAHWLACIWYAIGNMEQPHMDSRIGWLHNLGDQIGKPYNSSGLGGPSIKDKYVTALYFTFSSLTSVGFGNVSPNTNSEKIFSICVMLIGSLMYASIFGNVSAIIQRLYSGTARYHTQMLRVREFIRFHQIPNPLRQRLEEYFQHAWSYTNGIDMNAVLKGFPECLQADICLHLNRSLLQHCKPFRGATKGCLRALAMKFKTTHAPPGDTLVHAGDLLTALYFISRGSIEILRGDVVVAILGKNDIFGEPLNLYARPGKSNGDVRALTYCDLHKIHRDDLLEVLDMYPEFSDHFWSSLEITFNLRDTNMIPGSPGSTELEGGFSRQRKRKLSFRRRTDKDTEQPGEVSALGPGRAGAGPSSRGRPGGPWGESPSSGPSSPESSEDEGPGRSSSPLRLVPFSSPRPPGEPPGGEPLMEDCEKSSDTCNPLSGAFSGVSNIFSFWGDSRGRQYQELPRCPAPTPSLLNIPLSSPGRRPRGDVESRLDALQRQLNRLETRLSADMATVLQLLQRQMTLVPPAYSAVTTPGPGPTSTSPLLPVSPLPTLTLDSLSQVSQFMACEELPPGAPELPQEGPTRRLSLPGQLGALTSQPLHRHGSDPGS

Mus musculus [4] = test: Antidiabetic activity in C57BL/6J mouse assessed as inhibition of blood glucose elevation at 1 mg/kg, po administered 30 mins before glucose challenge by oral glucose tolerance test; type: functional; summary of the method: as §1
Cytochrome P450 2D6 = Cytochrome P450 2D6 (Homo sapiens, UniProt P10635); test: Inhibition of CYP2D6; type: ADME
Chain of Cytochrome P450 2D6 (P10635 whole entry): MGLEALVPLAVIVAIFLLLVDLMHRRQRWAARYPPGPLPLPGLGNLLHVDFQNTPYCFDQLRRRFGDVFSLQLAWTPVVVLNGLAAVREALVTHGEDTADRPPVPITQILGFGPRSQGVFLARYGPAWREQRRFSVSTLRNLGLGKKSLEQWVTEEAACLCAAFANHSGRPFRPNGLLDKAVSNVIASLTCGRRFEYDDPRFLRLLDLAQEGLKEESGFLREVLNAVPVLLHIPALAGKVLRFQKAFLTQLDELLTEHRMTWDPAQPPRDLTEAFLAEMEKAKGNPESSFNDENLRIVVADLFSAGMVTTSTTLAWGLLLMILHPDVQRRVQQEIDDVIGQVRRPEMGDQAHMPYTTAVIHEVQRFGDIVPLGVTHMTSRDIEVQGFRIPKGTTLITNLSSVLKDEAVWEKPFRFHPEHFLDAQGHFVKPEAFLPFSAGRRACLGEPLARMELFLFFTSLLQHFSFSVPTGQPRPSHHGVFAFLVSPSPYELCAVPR

[5] = Clearance in rat; type: ADME, organism-based; settings: in vivo
[6] = Half life in rat; type: ADME, organism-based; settings: in vivo
Rattus norvegicus [7] = test: Inhibition of DPP-4 in Sprague-Dawley rat plasma at 1 mg/kg, po administered as single dose measured at 24 hrs post dose; type: functional
Summary of the method: (§2)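 SD rats received a single oral dose of 1, 3 or 10 mg/kg. Plasma was sampled from 30 min up to 24 h after dosing, and plasma DPP-4 activity was measured as percent inhibition.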

Rattus norvegicus [8] = test: Inhibition of DPP-4 in Sprague-Dawley rat plasma at 3 mg/kg, po administered as single dose measured at 24 hrs post dose; type: functional; summary of the method: as §2
Cytochrome P450 1A2 = molecular target: T1, Cytochrome P450 1A2 (Homo sapiens, UniProt P05177); test: Inhibition of CYP1A2; type: ADME
T1 sequence (P05177 whole entry): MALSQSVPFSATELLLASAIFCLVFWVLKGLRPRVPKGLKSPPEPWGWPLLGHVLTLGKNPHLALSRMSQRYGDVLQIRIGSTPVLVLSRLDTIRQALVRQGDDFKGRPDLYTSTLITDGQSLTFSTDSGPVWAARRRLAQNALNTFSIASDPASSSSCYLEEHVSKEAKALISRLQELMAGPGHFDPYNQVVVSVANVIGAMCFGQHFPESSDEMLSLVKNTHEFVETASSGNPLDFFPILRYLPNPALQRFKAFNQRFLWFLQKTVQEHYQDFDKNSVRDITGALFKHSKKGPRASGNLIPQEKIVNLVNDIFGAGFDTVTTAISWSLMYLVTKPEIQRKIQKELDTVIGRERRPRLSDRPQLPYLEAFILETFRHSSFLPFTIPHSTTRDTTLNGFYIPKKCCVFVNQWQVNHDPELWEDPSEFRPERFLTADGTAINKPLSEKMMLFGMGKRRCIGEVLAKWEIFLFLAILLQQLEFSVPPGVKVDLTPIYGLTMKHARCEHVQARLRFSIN

Cytochrome P450 3A4 = Cytochrome P450 3A4 (Homo sapiens, UniProt P08684); test: Inhibition of CYP3A4; type: ADME
Chain of Cytochrome P450 3A4 (P08684 whole entry): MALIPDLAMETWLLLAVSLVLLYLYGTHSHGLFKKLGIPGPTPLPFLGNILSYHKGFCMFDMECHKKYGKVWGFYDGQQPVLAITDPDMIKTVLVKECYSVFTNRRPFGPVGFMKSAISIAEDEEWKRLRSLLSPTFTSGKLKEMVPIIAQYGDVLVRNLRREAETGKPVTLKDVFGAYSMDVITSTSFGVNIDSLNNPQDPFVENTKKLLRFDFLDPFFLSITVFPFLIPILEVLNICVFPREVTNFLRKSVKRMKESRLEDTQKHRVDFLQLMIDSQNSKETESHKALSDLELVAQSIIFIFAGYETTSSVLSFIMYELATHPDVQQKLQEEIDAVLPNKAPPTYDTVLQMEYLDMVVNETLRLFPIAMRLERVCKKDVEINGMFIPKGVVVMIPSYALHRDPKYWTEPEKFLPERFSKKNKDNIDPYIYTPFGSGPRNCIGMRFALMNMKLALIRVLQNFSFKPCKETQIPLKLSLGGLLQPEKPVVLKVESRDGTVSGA

[9] = Volume of distribution at steady state in rat; type: ADME, organism-based; settings: in vivo, read-out: Vdss
Rattus norvegicus [10] = species: Rattus norvegicus; settings: Sprague-Dawley, Plasma, 1 mg/kg
Cytochrome P450 2C9 = Cytochrome P450 2C9 (Homo sapiens, UniProt P11712); test: Inhibition of CYP2C9; type: ADME
Chain of Cytochrome P450 2C9 (P11712 whole entry): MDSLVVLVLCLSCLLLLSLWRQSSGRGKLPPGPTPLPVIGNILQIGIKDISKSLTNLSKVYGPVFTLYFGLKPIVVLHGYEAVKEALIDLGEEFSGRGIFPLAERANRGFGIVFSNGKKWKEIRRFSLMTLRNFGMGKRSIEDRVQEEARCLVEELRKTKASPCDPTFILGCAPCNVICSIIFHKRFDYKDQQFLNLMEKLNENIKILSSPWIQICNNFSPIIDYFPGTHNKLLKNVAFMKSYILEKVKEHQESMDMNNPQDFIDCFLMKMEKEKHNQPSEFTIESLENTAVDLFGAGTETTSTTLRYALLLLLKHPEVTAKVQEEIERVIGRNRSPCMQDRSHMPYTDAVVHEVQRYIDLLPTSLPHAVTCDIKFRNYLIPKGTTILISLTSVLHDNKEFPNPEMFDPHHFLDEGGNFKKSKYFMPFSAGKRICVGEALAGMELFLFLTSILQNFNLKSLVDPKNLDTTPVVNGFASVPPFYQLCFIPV

Rattus norvegicus [11] = test: Inhibition of DPP-4 in Sprague-Dawley rat plasma at 10 mg/kg, po administered as single dose measured at 24 hrs post dose; type: functional; summary of the method: as §2
Cytochrome P450 2C19 = Cytochrome P450 2C19 (Homo sapiens, UniProt P33261); test: Inhibition of CYP2C19; type: ADME
Chain of Cytochrome P450 2C19 (P33261 whole entry): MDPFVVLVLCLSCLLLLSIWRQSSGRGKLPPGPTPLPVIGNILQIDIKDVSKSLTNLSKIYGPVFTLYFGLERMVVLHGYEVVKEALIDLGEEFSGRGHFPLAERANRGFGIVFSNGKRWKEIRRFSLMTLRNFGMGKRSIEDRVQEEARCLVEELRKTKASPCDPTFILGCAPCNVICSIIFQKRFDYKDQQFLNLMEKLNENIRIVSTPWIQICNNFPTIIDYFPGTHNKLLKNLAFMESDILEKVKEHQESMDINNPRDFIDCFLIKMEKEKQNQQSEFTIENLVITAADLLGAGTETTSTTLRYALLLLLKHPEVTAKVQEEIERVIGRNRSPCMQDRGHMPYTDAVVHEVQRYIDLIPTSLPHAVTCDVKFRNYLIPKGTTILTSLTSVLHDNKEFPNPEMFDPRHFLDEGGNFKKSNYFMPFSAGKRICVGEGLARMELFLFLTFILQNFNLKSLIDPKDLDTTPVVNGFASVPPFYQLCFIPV

[12] = Oral bioavailability in rat; type: ADME, organism-based; settings: in vivo

**Q.** Which results are given for `CC(C)(C)OC[C@@H]1C(=O)NCCN1C(=O)C[C@H](N)Cc1cc(F)c(F)cc1F` [EVOGLIPTIN]?
**A.** half-life [1]: > 1.5 h; Activity (Mus musculus [2]): Dose-dependent effect; IC50 [3]: 79.6 µM; inhibition in vivo at 1 mg/kg (Mus musculus [4]): 63%; INH (Cytochrome P450 2D6): > 50 µM; clearance [5]: 60.5 mL/min/kg; half-life [6]: 6.1 h; inhibition in vivo at 1 mg/kg (Rattus norvegicus [7]): 72.5%; inhibition in vivo at 3 mg/kg (Rattus norvegicus [8]): 82.9%; INH (Cytochrome P450 1A2): > 50 µM; INH (Cytochrome P450 3A4): > 50 µM; Vd [9]: 12 L/kg; inhibition (Rattus norvegicus [10]): Dose-dependent effect; INH (Cytochrome P450 2C9): > 50 µM; inhibition in vivo at 10 mg/kg (Rattus norvegicus [11]): 87.2%; INH (Cytochrome P450 2C19): > 50 µM; bioavailability [12]: 74.8%

**Q.** With `N[C@@H](CC(=O)N1CCNC(=O)[C@H]1CO)Cc1cc(F)c(F)cc1F` as the molecule, how does the “inhibition (INH)” value (Cytochrome P450 2D6) read?
**A.** Not Active

**Q.** And the “inhibition (INH)” value (Cytochrome P450 1A2)?
**A.** Not Active

**Q.** What about the “inhibition (INH)” value (Cytochrome P450 3A4) of the same molecule?
**A.** Not Active

**Q.** And the “inhibition (INH)” value (Cytochrome P450 2C9)?
**A.** Not Active

**Q.** What about the “inhibition (INH)” value (Cytochrome P450 2C19) of the same molecule?
**A.** Not Active

**Q.** With `COc1ccc(CN2CCN(C(=O)C[C@H](N)Cc3cc(F)c(F)cc3F)CC2=O)cc1` as the molecule, how does the IC50 (Cytochrome P450 3A4) read?
**A.** 1.07 µM
